Sampled rows, rich in hits. Any-hit rate of the full collection: about 2.6%.
ABCB6 inh 2: ABCB6 transporter inhibitors, primary screen, K562-ABCB6 cells, flow cytometry, MLPCN library | ATP-binding cassette sub-family B member 6 (Homo sapiens), Q9NP58 | K562-ABCB6 porphyrin accumulation, 1 h; hits give low values | fluorescence ratio to DMSO, % at 10 µM | 360,000 tested, 0.19% active;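 active means fluorescence ratio to DMSO below 75%, the collection mean minus 3 SD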;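 further: signal is porphyrin accumulated inside mitochondria; 100% equals median channel fluorescence of DMSO control wells; lower ratio means ABCB6 inhibition with less porphyrin fluorescence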
Target sequence (Q9NP58 whole entry, looked up): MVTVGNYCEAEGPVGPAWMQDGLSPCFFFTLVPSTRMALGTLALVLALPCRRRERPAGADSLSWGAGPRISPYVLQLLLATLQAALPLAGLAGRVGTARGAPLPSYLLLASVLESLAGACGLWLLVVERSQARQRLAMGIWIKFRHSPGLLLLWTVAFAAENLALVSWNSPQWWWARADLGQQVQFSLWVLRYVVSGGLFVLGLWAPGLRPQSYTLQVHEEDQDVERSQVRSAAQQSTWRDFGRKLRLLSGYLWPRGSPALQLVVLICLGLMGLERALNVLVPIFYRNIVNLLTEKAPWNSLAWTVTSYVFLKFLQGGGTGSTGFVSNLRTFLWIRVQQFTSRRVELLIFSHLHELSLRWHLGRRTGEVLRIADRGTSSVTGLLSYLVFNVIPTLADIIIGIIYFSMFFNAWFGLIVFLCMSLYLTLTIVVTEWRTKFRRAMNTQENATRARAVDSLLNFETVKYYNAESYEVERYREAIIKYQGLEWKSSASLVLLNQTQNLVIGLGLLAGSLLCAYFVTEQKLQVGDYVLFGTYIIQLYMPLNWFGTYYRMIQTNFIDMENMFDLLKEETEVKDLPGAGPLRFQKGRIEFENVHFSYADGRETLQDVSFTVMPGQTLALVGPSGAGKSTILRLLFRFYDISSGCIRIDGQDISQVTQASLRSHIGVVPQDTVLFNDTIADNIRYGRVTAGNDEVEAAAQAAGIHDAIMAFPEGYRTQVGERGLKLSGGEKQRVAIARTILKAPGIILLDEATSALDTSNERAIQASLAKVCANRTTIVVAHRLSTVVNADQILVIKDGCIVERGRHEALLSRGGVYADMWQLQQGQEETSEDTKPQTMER
MC4R antag cAMP: MC4R antagonists of cAMP signaling, primary screen, cell-based, TR-FRET, antagonist arm of biased-ligand search. Melanocortin receptor 4 (Homo sapiens), P32245. MC4R-expressing cells, MTII-stimulated cAMP, LANCE TR-FRET. inhibition, % at 6.5 µM. 360,000 tested, 0.48% active. AID 540295, 2011;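 active means inhibition above its plate's cutoff, the mean of tested wells on that plate plus 3 SD, cut at about 29% in these data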;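 further: 0% = Melanotan II alone and 100% = Melanotan II plus saturating MCL0020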
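system = U2OS cells with stable human MC4R expression | also added = Melanotan II challenge after compound preincubation | dosing = one concentration, 6.5 µM nominal | incubation = compound 30 min, challenge 1 h, detection 1 h | measured by = TR-FRET with Eu-cAMP and labeled anti-cAMP, 671 nm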
Tb MetRS inh: T. brucei MetRS inhibitors, primary screen, biochemical, luminescence. methionyl-tRNA synthetase (Trypanosoma brucei brucei). purified T. brucei MetRS, ATP depletion, Kinase-Glo luminescence. inhibition, % at 11.9 µM. 360,000 tested, 0.4% active. AID 624268, 2012;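 active means inhibition above a per-plate cutoff of the control wells' mean inhibition plus 3 SD, cut at about 5.5% in these data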;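 further: 0% = DMSO wells median and 100% = median of wells with control inhibitor compound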
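Test system: purified T. brucei MetRS enzyme. Also added: ATP, methionine and E. coli bulk tRNA substrates. Compound: 11.9 µM single point. Schedule: 15 min enzyme-compound preincubation, 2 h reaction, 10 min detection, 25 °C. Signal: luciferase luminescence of residual ATP, Kinase-Glo. Evaluation: percent inhibition versus plate control medians. Controls: DMSO wells, low control.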
Exocytosis inh: LAMP-1 surface exposure blockers, TALL-104 cells – cell-based, flow cytometry, MLPCN library, primary screen. TALL-104 LAMP-1 surface exposure; cells stimulated with thapsigargin and PMA. inhibition, % at 10 µM. 360,000 tested, 0.66% active. AID 651702, 2012;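 active means inhibition above about 55%, limit read from the data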
iPSC survival up: enhancers of single-cell hiPSC survival, primary screen, ATPlite luminescence. 100% = ROCK inhibitor wells, 0% = DMSO. survival enhancement, % at 20 µM. 360,000 tested, 0.044% active; in the data active means survival enhancement above about 18%;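 further: cells exposed to compounds for 16 hours before the ATP read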
MC4R ag barr: MC4R agonists recruiting beta-arrestin, primary screen, cell-based, luminescence, agonist arm of biased-ligand search. Melanocortin receptor 4 (Homo sapiens), P32245. U2OS MC4R beta-arrestin complementation; percent of melanotan II response, DMSO zero. activation, % at 8.9 µM. 360,000 tested, 0.98% active. AID 540308, 2011;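 active means activation above a per-plate cutoff, the mean activation of sample wells on that plate plus 3 SD, cut at about 8% in these data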
U2OS cAMP counter: nonselective cAMP signaling inhibitors, parental cells, counter-screen for MC4R biased antagonist project, cell-based, TR-FRET, U2OS, forskolin, triplicate; 1,600 tested, 26% active; shares compounds with MC4R antag cAMP; LANCE TR-FRET; inhibition, % at 6.5 µM; AID 602193, 2012;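 active means mean inhibition over triplicates above the low-control well mean plus 3 SD, set per campaign, cut at about 13% in these data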;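 further: signal is single emission at 671 nm which falls as cellular cAMP rises; 0% = forskolin-stimulated wells and 100% = buffer without forskolin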
MC4R antag conf: MC4R cAMP antagonists, retest, confirmation, cell-based, TR-FRET; shares compounds with MC4R antag cAMP; MC4R-expressing cells, MTII-stimulated cAMP; inhibition, % at 6.5 µM; 1,600 tested, 27% active; in the data active means inhibition above about 29%;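 further: 0% = agonist stimulated wells alone and 100% = agonist stimulated wells plus saturating reference antagonist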
* marks the source's active call; other numbers are inactive results; i = inactive; / = not tested or not shown.

SMILES | ABCB6 inh 2 | MC4R antag cAMP | Tb MetRS inh | Exocytosis inh | iPSC survival up | MC4R ag barr | U2OS cAMP counter | MC4R antag conf
COc1cccc(C(c2c(N)n(C)c(=O)n(C)c2=O)C(C)[N+](=O)[O-])c1 (stereo unspecified) | 100.0 | 32.7* | -0.5 | -2.5 | 0.6 | -0.1 | 5.5 | 4.1
Cc1cc(C(=O)O)ccc1-n1c(C)cc(/C=C(/C#N)C(=O)Nc2ccccc2)c1C | 105.0 | 31.3* | -0.7 | -4.3 | 0.1 | -1.2 | -1.4 | -1.1
CCCC(=O)N(Cc1cc2cc(OC)ccc2[nH]c1=O)c1ccc(OC)cc1 | 98.0 | 8.8 | 0.3 | 6.7 | -0.2 | -0.1 | / | /
O=C(Nc1cccc(Cl)c1)Nc1cc(S(=O)(=O)N2CCOCC2)ccc1N1CCCC1 | 99.0 | 9.4 | 0.9 | -18.0 | -1.6 | -0.2 | / | /
CSCc1ccc(C(=O)Nc2ccc(C(N)=O)cc2)cc1 | 99.0 | 31.4* | 0.2 | 1.7 | -0.1 | 0.2 | -4.3 | -12.4
Cc1ccccc1C(=O)NNC(=O)CCc1ccccc1 | 93.0 | 32.1* | 1.0 | 6.3 | 3.6 | 2.5 | -2.2 | -2.9
CCC1CCc2c(sc(NC(=O)c3cnccn3)c2C(N)=O)C1 (stereo unspecified) | 97.0 | 7.9 | 0.0 | 2.2 | -0.4 | -1.1 | / | /
COc1ccc(Cl)cc1C(=O)Nc1ccccc1N1CCN(C)CC1 | 98.0 | 10.7 | 0.3 | -1.2 | 1.3 | -2.4 | / | /
COc1ccccc1N1CCN(C(=O)CCCNC(=O)Cn2cnc3sc(C)c(C)c3c2=O)CC1 | 104.0 | 32.9* | -0.1 | 7.8 | 0.5 | 1.3 | 0.5 | -2.4
CCOCCCNC(=O)/C(C#N)=C/c1cc(OC)c(O)c([N+](=O)[O-])c1 | 104.0 | -44.0 | 0.2 | 0.1 | -1.9 | -3.6 | / | /
O=C(CSc1c2c(nc3ccc(Cl)cc13)CCCC2)N1CCN(C(=O)c2ccco2)CC1 | 98.0 | 40.5* | 0.4 | 13.9 | -0.7 | -1.7 | -9.5 | 20.7
CC1=NNC(=O)/C1=C\c1cn(-c2ccccc2)nc1-c1cccs1 | 92.0 | 46.5* | -0.7 | 47.0 | -0.2 | -2.2 | 21.6* | 43.8*
O=C(OC1CCOC1=O)c1cc(-c2ccc(Cl)cc2)nc2ccccc12 (stereo unspecified) | 94.0 | 35.1* | -0.4 | 2.8 | -0.8 | -0.4 | 17.4* | 23.3
O=C(Cn1ncc(Cl)c(Cl)c1=O)N1CCN(Cc2ccccc2)CC1 | 110.0 | 28.8* | -0.4 | -1.0 | -2.4 | -0.2 | 26.2* | 39.9*
COCCNC(=O)c1cc(-c2ccccc2)n(Cc2cc(C)no2)n1 | 101.0 | 0.4 | 0.0 | 8.0 | -0.3 | -0.6 | / | /
CN(C)c1ccc(C=Cc2nccc3ccccc23)cc1 | i | / | -0.2 | -9.2 | -1.0 | / | / | /
CN(Cc1ccccc1)C(=C(Cl)Cl)/C(=C1/NCCN1C)[N+](=O)[O-] | 96.0 | 39.2* | 0.0 | 0.9 | -0.4 | -1.1 | 1.7 | 2.7
Cc1cc(C)cc(C(=O)NCC(=O)OCC(=O)NCc2ccco2)c1 | 91.0 | 38.5* | -1.1 | -3.2 | 1.4 | 5.1 | 4.8 | 11.2
CN(C(=O)CSc1nnc(Cc2ccccc2F)n1N)C1CCCCC1 | 96.0 | 5.2 | -0.3 | -0.3 | 1.4 | -2.0 | / | /
Cc1ccc(NC(=O)CN2CCC(NC(=O)c3cccc(F)c3)CC2)cc1C | 99.0 | 30.4* | -1.0 | -2.5 | 0.2 | 2.7 | 1.8 | -6.8
COCCNC(=S)N1CCc2cc(OC)c(OC)cc2C1COc1cc(C)cc(C)c1 (stereo unspecified) | 99.0 | 28.7* | 0.2 | -0.8 | 1.4 | 0.5 | -4.8 | 11.7
O=C(CN1C(=O)S/C(=C\c2ccccc2)C1=O)NNC(=O)c1ccccc1O | 100.0 | 12.7 | 0.9 | -3.1 | 4.8 | 0.1 | / | /
COc1ccc(C2c3ccc4ccccc4c3Oc3ncn(CCO)c(=N)c32)cc1 (stereo unspecified) | 103.0 | 2.8 | -1.4 | 52.3 | -0.5 | -1.6 | / | /
COc1ccc([C@H]2[C@H](C(=O)OC(C)(C)C)N3N=Cc4ccccc4C3C23C(=O)c2ccccc2C3=O)c(OC)c1 (stereo partly specified) | 108.0 | 19.7 | -0.1 | -0.3 | -1.4 | 0.8 | / | /
C=CC[C@@H](CC(=O)N[C@H](CO)Cc1ccccc1)C(=O)N[C@H](COC(=O)[C@H](CC=C)CC(=O)OC(C)(C)C)Cc1c[nH]c2ccccc12 | 85.0 | 16.9 | -0.4 | -5.2 | -2.5 | -1.4 | / | /
SMILES | ABCB6 inh 2 | MC4R antag cAMP | Tb MetRS inh | Exocytosis inh | iPSC survival up | MC4R ag barr | U2OS cAMP counter | MC4R antag conf
CC1CCN(S(=O)(=O)c2cnc(Cl)c(Br)c2)CC1 | 104.0 | 40.9* | -0.5 | -2.8 | -1.1 | -0.4 | 15.2* | 41.0*
COC(=O)C(Cc1ccc(O)cc1)NC(=O)C1CCN(S(=O)(=O)c2ccc(C)cc2)CC1 (stereo unspecified) | 102.0 | 29.8* | 0.1 | -5.6 | 0.2 | -1.3 | 17.7* | 31.3*
O=C(O)/C=C\C(=O)Nc1ccc(Oc2ccccc2)cc1 | 96.0 | 3.1 | 0.2 | -1.7 | 2.6 | -1.2 | / | /
COc1ccccc1-c1cc2nc(-c3ccccc3)cc(N3CCN(C(=O)c4ccoc4)CC3)n2n1 | 98.0 | 29.9* | 0.3 | 2.8 | 6.3 | 0.3 | 2.9 | 7.6
O=C(O)c1c2c(nc3ccccc13)CCCCC2 | 96.0 | 1.6 | -0.9 | 0.6 | 0.3 | -2.5 | / | /
Oc1ccc(C(c2nnnn2CCc2ccccc2)N2CCN(c3nc4ccccc4s3)CC2)cc1 (stereo unspecified) | 101.0 | 31.4* | -0.1 | 18.2 | -0.6 | -0.8 | 1.7 | 13.2
COc1ccc(Cl)cc1C(=O)OCC(=O)NC(=O)c1cccn1C | 94.0 | 5.1 | -1.1 | -0.1 | 10.9 | 0.6 | / | /
C=CCNC(=S)N/N=C/c1ccc(-c2cc(Cl)ccc2Cl)o1 | 107.0 | -4.6 | 0.1 | -4.9 | -3.1 | 0.7 | / | /
CC1CCCCN1S(=O)(=O)c1cnc(Cl)c(Br)c1 (stereo unspecified) | 101.0 | 33.3* | -0.1 | 10.0 | -1.6 | -1.2 | 12.8 | 16.5
O=C(CNC(=O)c1ccc(Br)cc1)OC1CCOC1=O (stereo unspecified) | 98.0 | 13.6 | -0.1 | -6.3 | -2.9 | -2.0 | / | /
